Screens (PubChem BioAssay)
Hits are enriched below; roughly 1.9% of the tested compounds scored in any of these assays.
NTR1 ag: agonists of human neurotensin receptor NTR1. P30989. NTR1-U2OS beta-arrestin-GFP spot imaging, agonist mode. activation, % at 20 µM. 330,000 tested, 0.17% active;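 active = activation at or above 40% of the spot to cytoplasm intensity ratio, with at least 20 cells analyzed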
NOD2 RIPK2 PPI: NOD2-RIPK2 protein interaction inhibition; O43353; AID 624267; CHO BLA complementation NOD2-RIPK2, CCF4 ratio; 360,000 tested, 0.38% active; inhibition, % at 4.98 µM; in the data active = inhibition above about 21%
Target sequence (O43353 whole entry, looked up): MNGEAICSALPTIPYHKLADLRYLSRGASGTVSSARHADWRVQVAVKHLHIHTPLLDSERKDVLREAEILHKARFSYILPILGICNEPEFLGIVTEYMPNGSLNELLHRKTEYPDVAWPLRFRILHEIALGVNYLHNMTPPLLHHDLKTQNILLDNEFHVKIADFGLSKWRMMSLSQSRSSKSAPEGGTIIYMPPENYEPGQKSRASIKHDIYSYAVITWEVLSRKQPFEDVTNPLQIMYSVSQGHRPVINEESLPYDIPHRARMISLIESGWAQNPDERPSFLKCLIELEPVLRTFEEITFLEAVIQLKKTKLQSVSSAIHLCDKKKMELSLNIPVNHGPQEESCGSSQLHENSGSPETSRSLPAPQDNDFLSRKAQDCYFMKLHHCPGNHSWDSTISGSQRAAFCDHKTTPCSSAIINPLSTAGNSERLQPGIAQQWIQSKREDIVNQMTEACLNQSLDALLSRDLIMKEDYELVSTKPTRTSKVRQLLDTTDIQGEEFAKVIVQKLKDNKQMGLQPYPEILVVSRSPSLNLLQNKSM
MC4R antagonist: blocks human MC4R cAMP signaling; inhibition, % at 6.5 µM; MC4R-expressing cells, MTII-stimulated cAMP, LANCE TR-FRET; 360,000 tested, 0.48% active; P32245;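 active = inhibition above its plate's cutoff, the mean of tested wells on that plate plus 3 SD, cut at about 29% in these data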
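Material – human MC4R-expressing U2OS cells · Repeats – no replicates · Detection – TR-FRET with Eu-cAMP and labeled anti-cAMP, 671 nm · Times – compound 30 min, challenge 1 h, detection 1 h · Compound – single nominal compound dose of 6.5 µM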
TLR9-MyD88 inh: blocks human TLR9 binding to MyD88 | AID 504734 | 340,000 tested, 0.21% active | inhibition, % at 4.98 µM | CHO BLA complementation TLR9-MyD88, CCF4 FRET ratio;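 active = inhibition above the mean over all tested compounds plus 3 SD, cut at about 21% in these data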
TLR4 MyD88 comp: inhibitors of human TLR4-MyD88 binding | O00206+Q99836 | HeLa CL3-4 TLR4/MyD88 BLA complementation, FRET ratio | inhibition, % at 8.4 µM | 200,000 tested, 0.18% active; in the data active = inhibition above about 25%
MC4R barr agon: human MC4R agonism via beta-arrestin. activation, % at 8.9 µM. P32245. U2OS MC4R beta-arrestin complementation, luminescence; percent of melanotan II response, DMSO zero. 360,000 tested, 0.98% active;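 active = activation above a per-plate cutoff, the mean activation of sample wells on that plate plus 3 SD, cut at about 8% in these data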
TLR9-MyD88 cf: confirmation of human TLR9-MyD88 binding inhibitors; shares compounds with TLR9-MyD88 inh; CHO TLR9/MyD88 BLA complementation, CCF4 FRET ratio; inhibition, % at 4.98 µM; 680 tested, 51% active; AID 540250;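 active = mean inhibition across three repeats above about 21% taken from the earlier screen, limit read from the data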;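 note: blue over green emission ratio reports constitutive TLR9 MyD88 association via BLA complementation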
BLA counter-1: counter-screen for TLR9-MyD88 inhibitors: non-selective beta-lactamase inhibitors; shares compounds with TLR9-MyD88 inh; CHO-BLA cells, CCF4 FRET ratio, BLA reporter; inhibition, % at 4.98 µM; 680 tested, 7% active; AID 540251;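 active = mean inhibition above a 50% cutoff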;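 note: counterscreen of TLR9-MyD88 hits on CMV-driven BLA in CHO-K1 cells; higher means less blue over green ratio so more BLA blockade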
TLR9 CHO tox: counter-screen for TLR9-MyD88 inhibitors: cytotoxicity in CHO cells; shares compounds with TLR9-MyD88 inh; luminescence; inhibition, % at 4.98 µM; 680 tested, 39% active; AID 588336; in the data active = inhibition above about 11%
cAMP nonselect: counter-screen for MC4R antagonists: nonselective cAMP signaling inhibitors | shares compounds with MC4R antagonist | parental U2OS, forskolin cAMP, LANCE TR-FRET | inhibition, % at 6.5 µM | 1,600 tested, 26% active | AID 602193;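 active = mean inhibition over triplicates above the low-control well mean plus 3 SD, set per campaign, cut at about 13% in these data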;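 note: signal is single emission at 671 nm which falls as cellular cAMP rises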
MC4R cAMP antag: human MC4R cAMP antagonism confirmation. shares compounds with MC4R antagonist. MC4R-expressing cells, MTII-stimulated cAMP, TR-FRET. inhibition, % at 6.5 µM. 1,600 tested, 27% active; in the data active = inhibition above about 29%
NOD2 RIPK2 conf: confirmation of human NOD2-RIPK2 interaction inhibitors; AID 624370; CHO cells, NOD2-RIPK2 BLA complementation, CCF4 FRET; shares compounds with NOD2 RIPK2 PPI; 1,200 tested, 70% active; inhibition, % at 4.98 µM;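 active = mean inhibition across replicates above a set limit taken from the earlier primary screen, cut at about 21% in these data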
BLA counter-2: NOD2-RIPK2 counterscreen BLA reporter activity. AID 624371. 1,200 tested, 57% active. CHO BLA reporter, CCF4 FRET ratio. shares compounds with NOD2 RIPK2 PPI. inhibition, % at 4.98 µM;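 active = mean inhibition above the low-control mean inhibition plus three low-control SD, cut at about 11% in these data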
Large screens that a line does not name were inactive (follow-up assays come after a bar, where shown).

CN(C(=O)CN1C(=O)c2cccc(N)c2C1=O)C1CCCCC1	NOD2 RIPK2 PPI 61, TLR9-MyD88 inh 29 (no result: TLR4 MyD88 comp) | TLR9-MyD88 cf inactive | BLA counter-1 inactive | TLR9 CHO tox inactive | NOD2 RIPK2 conf 51 | BLA counter-2 49
CCCOc1cc(N(CC)CC)ccc1/C=C(/C#N)c1nc2ccc(C)cc2[nH]1	NOD2 RIPK2 PPI 34, TLR9-MyD88 inh 21 | TLR9-MyD88 cf inactive | BLA counter-1 inactive | TLR9 CHO tox inactive | NOD2 RIPK2 conf 35 | BLA counter-2 36
CC(NC(=O)/C(C#N)=C/c1ccc([N+](=O)[O-])o1)c1ccccc1 (stereo not drawn)	NOD2 RIPK2 PPI 52, TLR9-MyD88 inh 21 (no result: TLR4 MyD88 comp) | TLR9-MyD88 cf 36 | BLA counter-1 inactive | TLR9 CHO tox 99 | NOD2 RIPK2 conf 51 | BLA counter-2 34
CCCNC(=O)NS(=O)(=O)c1ccc(Cl)cc1	none
O=C(CSc1nc2c(sc3ccccc32)c(=O)n1Cc1ccccc1)NCC1CCCO1 (stereo not drawn)	none
O=C(NCc1ccccc1)N1CCN(CCO)CC1	none (no result: NTR1 ag, TLR4 MyD88 comp)
Cc1ccccc1S(=O)(=O)NC(=O)C1(C)CCN1C(=O)C(C)(C)c1ccccc1 (stereo not drawn)	none (no result: NTR1 ag, TLR9-MyD88 inh, TLR4 MyD88 comp)
CCN(CC)c1ccc(/C=C/C(=O)C2C(=O)C=C(C)OC2=O)cc1 (stereo not drawn)	NOD2 RIPK2 PPI 23, TLR9-MyD88 inh 21 | TLR9-MyD88 cf 36 | BLA counter-1 inactive | TLR9 CHO tox 11 | NOD2 RIPK2 conf 28 | BLA counter-2 47
O=C(c1ccccc1)c1ccccc1N1C(=O)C=CC1=O	NOD2 RIPK2 PPI 70, TLR9-MyD88 inh 33 (no result: TLR4 MyD88 comp) | TLR9-MyD88 cf 26 | BLA counter-1 inactive | TLR9 CHO tox 96 | NOD2 RIPK2 conf 69 | BLA counter-2 16
CN(CC(=O)Nc1ccccc1C(F)(F)F)C(=O)CCc1nc2ccccc2c(=O)[nH]1	none (no result: TLR4 MyD88 comp)
COc1ccc(/C=N/Nc2ccc([N+](=O)[O-])cc2)cc1O	NOD2 RIPK2 PPI 28, TLR9-MyD88 inh 37 (no result: TLR4 MyD88 comp) | TLR9-MyD88 cf 28 | BLA counter-1 inactive | TLR9 CHO tox inactive | NOD2 RIPK2 conf 43 | BLA counter-2 47
CNC(=O)c1nnsc1S(=O)c1ccc(Cl)cc1 (stereo not drawn)	NOD2 RIPK2 PPI 57, TLR9-MyD88 inh 46 | TLR9-MyD88 cf 51 | BLA counter-1 inactive | TLR9 CHO tox 97 | NOD2 RIPK2 conf 54 | BLA counter-2 28
COc1ccc(/C=N/Nc2ccc(C(=O)O)cc2)c(OC)c1OC	none (no result: TLR4 MyD88 comp)
CC(=O)Nc1cc2c3c(cccc3c1)-c1ccccc1-2	NOD2 RIPK2 PPI 22, TLR9-MyD88 inh 24 (no result: NTR1 ag, TLR4 MyD88 comp) | TLR9-MyD88 cf inactive | BLA counter-1 inactive | TLR9 CHO tox inactive | NOD2 RIPK2 conf inactive | BLA counter-2 36
O=C(CN1C(=O)NC2(CCCCC2)C1=O)Oc1ccc2c(C(F)(F)F)cc(=O)oc2c1	NOD2 RIPK2 PPI 67, TLR9-MyD88 inh 43 (no result: TLR4 MyD88 comp) | TLR9-MyD88 cf 36 | BLA counter-1 inactive | TLR9 CHO tox inactive | NOD2 RIPK2 conf 63 | BLA counter-2 67
CS(=O)(=O)c1nc(-c2ccc(F)cc2)cc(C(F)(F)F)n1	NOD2 RIPK2 PPI 62, TLR9-MyD88 inh 40 (no result: NTR1 ag) | TLR9-MyD88 cf 35 | BLA counter-1 inactive | TLR9 CHO tox 97 | NOD2 RIPK2 conf 62 | BLA counter-2 12
CC1SC(C)C(=O)N(CC(=O)NCc2ccc(F)cc2)C1=O (stereo not drawn)	none
O=C(NCc1ccccc1C(F)(F)F)c1cccc2c1C(=O)c1ccc(N3CCC(N4CCCCC4)CC3)cc1S2(=O)=O	NOD2 RIPK2 PPI 68, TLR9-MyD88 inh 30 (no result: NTR1 ag, TLR4 MyD88 comp) | TLR9-MyD88 cf 30 | BLA counter-1 inactive | TLR9 CHO tox inactive | NOD2 RIPK2 conf 73 | BLA counter-2 70
C/C(=N/NC(=O)C(O)(c1ccccc1)c1ccccc1)c1ccc([N+](=O)[O-])o1	none
O=C(Nc1ccccc1)C1=C(c2ccccc2)S(=O)(=O)CCS1(=O)=O	NOD2 RIPK2 PPI 50, MC4R antagonist 47, TLR9-MyD88 inh 22 (no result: NTR1 ag) | TLR9-MyD88 cf inactive | BLA counter-1 inactive | TLR9 CHO tox 97 | cAMP nonselect 28 | MC4R cAMP antag 37 | NOD2 RIPK2 conf 60 | BLA counter-2 12
O=C(Nc1cc(C(F)(F)F)ccc1N1CCOCC1)c1ccccc1	none
O=C(CN1C(=O)c2cccc3cccc1c23)Nc1ccccc1C(=O)NCc1ccco1	NOD2 RIPK2 PPI 23, TLR9-MyD88 inh 32 | TLR9-MyD88 cf inactive | BLA counter-1 inactive | TLR9 CHO tox inactive | NOD2 RIPK2 conf 22 | BLA counter-2 22
CCC1(CC)SCCNC1=O	none (no result: NTR1 ag, TLR4 MyD88 comp)
COc1ccc(OC)c2sc(NC(=O)CCS(=O)(=O)c3ccccc3)nc12	none
COC(=O)c1c(-c2ccc(N(C)C)cc2)sc2ccc(OC)cc12	NOD2 RIPK2 PPI 38, TLR9-MyD88 inh 28 (no result: TLR4 MyD88 comp) | TLR9-MyD88 cf 35 | BLA counter-1 inactive | TLR9 CHO tox inactive | NOD2 RIPK2 conf 49 | BLA counter-2 66
CCOC(=O)C1=C(CSc2nc(-c3ccccc3)ccc2C#N)OC(N)=C(C#N)C1c1ccccc1 (stereo not drawn)	NOD2 RIPK2 PPI 36, TLR9-MyD88 inh 32 | TLR9-MyD88 cf inactive | BLA counter-1 inactive | TLR9 CHO tox 20 | NOD2 RIPK2 conf 25 | BLA counter-2 25
NNC(=O)c1oc2nc(-c3ccc(Cl)cc3)cc(-c3ccccc3)c2c1N	NOD2 RIPK2 PPI 26, TLR9-MyD88 inh 24 (no result: NTR1 ag, TLR4 MyD88 comp) | TLR9-MyD88 cf 46 | BLA counter-1 inactive | TLR9 CHO tox inactive | NOD2 RIPK2 conf 62 | BLA counter-2 67
